Screening data: PubChem BioAssay, several laboratories
MEKK3 PB1 HTS: modulators of MEKK3-MEK5 PB1 binding, primary screen, biochemical, wildtype MEKK3, multiplex bead flow cytometry, Alexa488-MEK5 | AID 1529, 2009 | binding response (% of control), % at 10 µM | bead-based flow cytometry, Alexa488-MEK5 binding to MEKK3; actives lie on both sides; 0 = blocked by unlabeled MEK5, 100 = vehicle | hit rate 1.4% among 290,000;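 active means binding response more than 3 SD above or below the average of its plate-row segment, actives on both sides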;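 further: Alexa488 bead fluorescence after subtracting the streptavidin-only scavenger bead signal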
Target sequence (Q99759 whole entry, looked up): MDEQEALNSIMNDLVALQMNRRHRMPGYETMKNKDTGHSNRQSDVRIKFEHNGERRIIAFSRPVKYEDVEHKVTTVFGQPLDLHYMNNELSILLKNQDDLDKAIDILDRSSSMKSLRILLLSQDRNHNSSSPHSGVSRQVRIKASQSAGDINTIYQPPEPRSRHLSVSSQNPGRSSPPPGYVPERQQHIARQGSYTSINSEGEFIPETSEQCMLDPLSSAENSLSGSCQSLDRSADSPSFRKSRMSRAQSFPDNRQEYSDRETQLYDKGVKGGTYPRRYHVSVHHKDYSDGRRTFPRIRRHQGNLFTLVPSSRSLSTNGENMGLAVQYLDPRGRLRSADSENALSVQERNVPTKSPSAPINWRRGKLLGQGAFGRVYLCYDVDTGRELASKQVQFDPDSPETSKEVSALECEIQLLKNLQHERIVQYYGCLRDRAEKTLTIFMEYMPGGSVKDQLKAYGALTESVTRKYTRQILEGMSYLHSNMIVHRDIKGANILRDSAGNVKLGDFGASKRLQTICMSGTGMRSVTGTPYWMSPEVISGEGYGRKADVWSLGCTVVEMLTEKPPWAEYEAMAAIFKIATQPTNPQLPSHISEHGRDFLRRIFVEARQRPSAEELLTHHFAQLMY
T cruzi inh: inhibitors of intracellular T. cruzi growth, primary screen, luminescence, NIH3T3 host cells; T. cruzi beta-gal in NIH3T3, 90 h; inhibition, % (no concentration beside the values); hit rate 1.4% among 300,000; AID 1885, 2009;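 active means mean inhibition across valid replicates above about 55%, limit read from the data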;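 further: signal also drops with host cell toxicity which is not excluded here; 0% = plate median of DMSO wells and 100% = zero luminescence signal; higher percent means less beta-gal luminescence so fewer parasites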
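Material: NIH/3T3 host cells with β-galactosidase reporter T. cruzi; Input: 5,000 host fibroblasts per well; Medium: DMEM, 2% fetal bovine serum; Compound: 50 nL DMSO compound solution per well; Schedule: 3 h host attachment, then at least 90 h co-culture; Detection: luminescent β-galactosidase signal after 60 min lysis.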
FID counter: compounds displacing fluorescent DNA intercalator, primary screen, artefact control for HCV NS3 helicase inhibitor project, biochemical, FID fluorescence; inhibition, % at 7.9 µM; hit rate 0.17% among 290,000; DNA fluorescent intercalator displacement; in the data active means inhibition above about 37%;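 further: 0% = vehicle and 100% = reference compound; higher means more ethidium bromide displaced from hairpin DNA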
MEKK2 WT-MEK5: modulators of MEK5 binding to wildtype MEKK2, primary screen, biochemical, multiplex bead flow cytometry, Alexa488-MEK5 | Mitogen-activated protein kinase kinase kinase 2 (Homo sapiens), Q9Y2U5 | Alexa488-MEK5 binding to MEKK2 WT; actives lie on both sides | binding response (% of control), % at 10 µM | hit rate 1.1% among 290,000; in the data active means binding response below about 67% or above about 130%
MEKK2 mut-MEK5: MEK5 binding signal on mutant MEKK2 PB1, primary screen, biochemical, multiplex bead flow cytometry, Alexa488-MEK5; Alexa488-MEK5 binding to MEKK2 mutant; percent response, % at 10 µM; hit rate 0.35% among 290,000; AID 1530, 2009; in the data active means percent response above about 24%, passing the limit was not always enough
HCV NS3 hel inh: inhibitors of HCV NS3 helicase, primary screen, biochemical, Cy5 molecular beacon fluorescence | Hepatitis C virus NS3 helicase | NS3 helicase DNA unwinding | inhibition, % at 10.9 µM | hit rate 0.56% among 290,000 | AID 1800, 2009;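 active means inhibition above the mean of all tested compounds plus 3 SD, set per campaign, cut at about 35% in these data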;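 further: 0% = DMSO wells and 100% = thioflavine S control wells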
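Compound dosing – single dose, 10.9 µM nominal final, DMSO 0.8% final · System – NS3 helicase fragment of HCV · Buffer or medium – MOPS pH 6.5, MgCl2, DTT, Tween20, BSA · Signal – Cy5 beacon fluorescence read at start and 1 h · Also added – annealed dual-labelled DNA beacon duplex, ATP-started · Schedule – 1 h at 25 °C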
Starred values were filed as active, the others as inactive; ? = inconclusive; . = no result shown; [ ] = remark or other dose. In the library only some 4.1% were active in any assay of this set; here they are far more common.

SMILES	MEKK3 PB1 HTS	T cruzi inh	FID counter	MEKK2 WT-MEK5	MEKK2 mut-MEK5	HCV NS3 hel inh
Cc1cccc(NC(=O)CSc2nnc(-c3cc(C)[nH]n3)n2N)c1	99	-1	-7	103	2	0
O=C(N/N=C/c1cccc(OC(=O)c2cccc(Br)c2)c1)c1ccncc1	104	-8	-31	104	6	1
O=C(Nc1ccc(O)c2c(=O)cc(-c3ccccc3Cl)oc12)c1cccs1	100	13	.	99	2	.
CN(CC(=O)Nc1cccc(F)c1)CC(=O)Nc1cccc(S(N)(=O)=O)c1	89	-11	-5	82	-21	-4
O=C(NCCCN1CCOCC1)C1CC(=O)N(CCc2ccccc2)C1 (configuration not stated)	100	3	-6	103	2	1
CCOc1nc(Nc2ccc(OC)cc2OC)nc(OCC)n1	103	6	-24	103	-1	-5
CN(C)c1ccc2nc3ccc(=[N+](C)C)cc-3sc2c1	91	43	74*	80	-7	31
Cc1oc(-c2cccc(Cl)c2)nc1CN1CCC(C(=O)NCCCN2CC(C)CC(C)C2)CC1 (configuration not stated)	101	?	32	139*	18	-52
Cc1cc(C)cc(NC(=O)CSc2nc3c(oc4ccccc43)c(=O)n2-c2ccccc2)c1	124	55*	5	98	0	4
CC(=O)N1CCOc2ccc(S(=O)(=O)N3CCC(C(=O)NCc4ccc(F)cc4)CC3)cc21	101	2	-26	100	3	2
CC(CC(=O)N1CCN(c2ccc(C(F)(F)F)cn2)CC1)n1ccnc1 (configuration not stated)	105	67*	-2	109	-4	-3
Cc1cc2nc(CCN(Cc3cccnc3)C(=S)Nc3ccc(F)cc3)[nH]c2cc1C	105	61*	3	108	3	-12
COc1ccc(CCn2c(=N)c(C(=O)NCCN3CCOCC3)cc3c(=O)n4cccc(C)c4nc32)cc1OC	100	10	56*	101	-4	-18
Cc1c(NC(=O)COc2cccc(Cl)c2Cl)c(=O)n(-c2ccccc2)n1C	.	6	.	.	.	.
CC1=C(C#N)C(c2cccnc2)C2=C(CC(c3ccc(Cl)cc3)CC2=O)N1 (configuration not stated)	106	60*	-10	102	5	-8
COc1ccc(OC)c(N/C(C)=C/C(=O)c2ccccc2)c1	93	56*	5	97	-2	-6
NC(=S)N/N=C/c1ccc(-c2cc(Cl)ccc2Cl)o1	93	67*	-8	89	-5	6
Cc1ccc(/C=C(\NC(=O)c2ccc(C)cc2)C(=O)NCCCn2ccnc2)cc1	111	-3	4	107	0	-14
CO/N=C/c1ccc(N2CCN(C(=O)c3cccc(C(F)(F)F)c3)CC2)c([N+](=O)[O-])c1	111	6	-24	105	5	-15
O=C1CCCC(=O)C1CS(=O)(=O)c1ccccc1	106	3	-3	103	-3	0
COc1cccc(N2C(=O)C3CCCN3C2=S)c1 (configuration not stated)	105	-3	-6	107	3	-4
Cc1ccc(OS(=O)(=O)c2c(C)nn(C)c2Cl)c(C)c1	98	17	-22	93	-5	-4
Cc1ccc(NC(=O)CN(c2ccc(Cl)cc2)S(=O)(=O)c2cc([N+](=O)[O-])ccc2Cl)c(C)c1	95	59*	-2	97	-5	-6
Cc1cc(C)n(-c2nnc(C)n2/N=C/c2ccco2)n1	104	-1	-2	93	-1	0
Cc1ccc2nc(-c3ccccn3)c(Nc3ccccc3C)n2c1	97	62*	-4	105	6	6
